# This is a sample that favours compounds with a hit; in the whole collection about 2% have one here.
# M5 PAM – human M5 muscarinic receptor positive allosteric modulators, primary screen, CHO-K1 cells, Fluo-8 calcium fluorescence; CHO-K1 hM5, ACh EC20 PAM; 0% = ACh EC20, 100% = ACh EC100; 0.3% of 360,000 active; activation, % at 3 µM; Muscarinic acetylcholine receptor M5 (Homo sapiens), P08912; AID 624038, 2012;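 active means activation above the run cutoff, the mean activation of all test compounds plus 3 SD, cut at about 18% in these data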
#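 Probe or stimulus: acetylcholine, EC20 level; Assay system: human M5 receptor in CHO-K1 cells; Schedule: compound preincubation 140 s before EC20 acetylcholine addition; Technique: intracellular calcium via Fluo-8 fluorescence; Dosing: single-point, 3 µM nominal; Read-out basis: percent activation from peak-over-basal fluorescence ratio, scaled EC20-to-EC100 acetylcholine; Repeats: one well per compound, no replicates.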
# CHRM5 antagonist – human M5 muscarinic receptor antagonists, primary screen, CHO cells, Fluo-8 calcium fluorescence. Muscarinic acetylcholine receptor M5 (Homo sapiens), P08912. CHO-hM5 cells, ACh EC80. inhibition, % at 3 µM. 0.59% of 360,000 active. AID 624040, 2012;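 active means inhibition above a per-plate cutoff, the mean of that plate's test compounds plus 3 SD, cut at about 27% in these data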;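 further: 0% = acetylcholine EC80 with DMSO and 100% = DMSO without agonist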
# M1 antag – human M1 muscarinic receptor antagonists, primary screen, CHO-K1 cells, Fluo-8 calcium fluorescence, 1536-well. Muscarinic acetylcholine receptor M1 (Homo sapiens), P11229. CHO-K1 hM1, ACh EC80 antagonist. inhibition, % at 3 µM. 1.3% of 360,000 active. AID 588852, 2011;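 active means percent inhibition above its own plate's cutoff, namely the mean of that plate's compound wells plus 3 SD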;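 further: peak over basal fluorescence ratio during 140 s after agonist addition; 0% = ACh EC80 plus DMSO and 100% = DMSO alone without agonist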
# Target sequence (P11229 whole entry, looked up): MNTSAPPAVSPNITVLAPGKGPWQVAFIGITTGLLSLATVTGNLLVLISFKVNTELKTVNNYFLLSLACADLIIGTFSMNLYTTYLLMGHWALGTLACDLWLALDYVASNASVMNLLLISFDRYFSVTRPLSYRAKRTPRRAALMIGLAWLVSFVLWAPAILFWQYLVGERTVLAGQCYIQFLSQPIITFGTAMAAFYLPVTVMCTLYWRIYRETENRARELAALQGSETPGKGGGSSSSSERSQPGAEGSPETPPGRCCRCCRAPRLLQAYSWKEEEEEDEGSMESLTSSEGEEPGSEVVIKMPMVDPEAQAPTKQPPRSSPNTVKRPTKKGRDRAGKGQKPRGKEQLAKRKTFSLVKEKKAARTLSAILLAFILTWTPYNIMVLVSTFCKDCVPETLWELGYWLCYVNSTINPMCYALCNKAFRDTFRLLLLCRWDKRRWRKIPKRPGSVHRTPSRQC
# M1 PAM – human M1 muscarinic receptor positive allosteric modulators, primary screen, CHO-K1 cells, Fluo-8 calcium fluorescence, 1536-well; Muscarinic acetylcholine receptor M1 (Homo sapiens), P11229; CHO-K1 hM1, ACh EC20; 0% = ACh EC20, 100% = maximal ACh; activation, % at 3 µM; 0.088% of 360,000 active; AID 588819, 2011; in the data active means activation above about 19%, passing the limit was not always enough
# M5 ag – human M5 muscarinic receptor agonists, primary screen, CHO-K1 cells, Fluo-8 calcium fluorescence; activation, % at 3 µM; CHO-K1 hM5 cells; 0% DMSO wells, 100% maximal acetylcholine response; Muscarinic acetylcholine receptor M5 (Homo sapiens), P08912; 0.19% of 360,000 active;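 active means activation above the run's mean over test compounds plus 3 SD, cut at about 23% in these data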;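 further: signal is peak over basal fluorescence ratio across the kinetic read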
# M1 ag – human M1 muscarinic receptor agonists, primary screen, Fluo-8 calcium fluorescence, CHO-K1 cells, HTS; Muscarinic acetylcholine receptor M1 (Homo sapiens), P11229; CHO-K1 hM1, agonist mode; 0% DMSO, 100% acetylcholine EC100; activation, % at 3 µM; 0.33% of 360,000 active;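 active means activation above the run's mean compound activation plus 3 SD, cut at about 16% in these data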;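 further: peak over basal fluorescence ratio within a 140 s kinetic read after compound addition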
# Active calls of the source: *; nt = no result given.
SMILES,M5 PAM,CHRM5 antagonist,M1 antag,M1 PAM,M5 ag,M1 ag
CCOC(=O)C1CCCN(C2CC(=O)N(c3cccc(C(F)(F)F)c3)C2=O)C1 (centres undefined),-9,11,40*,-22,19,65*
CNC(=O)C1CCN(S(=O)(=O)c2c(C)noc2/C=C/c2ccc(OC)cc2)CC1,-22,80*,-15,7,-5,-2
CCOC(=O)CN1N=C(/C=C/c2ccc(OCC)cc2)CCC1=O,-2,5,0,2,-3,-6
COC(=O)[C@@]1(Cc2ccc(F)cc2)[C@H]2c3cc(C(=O)N(C)C)n(CCc4c[nH]c5ccc(O)cc45)c3C[C@H]2CN1C(=O)c1ccccc1,-2,5,nt,nt,5,nt
CC(C)CN(C(=O)CCNC(=O)c1ccc(Cl)cc1)C1CCS(=O)(=O)C1 (centres undefined),18*,-8,-19,12,1,-4
COc1cccc(CNC(=O)c2ccc(S(=O)(=O)N3CCCCC3)cc2)c1,-6,8,0,-9,2,-1
CC(C)n1c(CNC(=O)c2ccccc2F)nnc1SCC(=O)NC1CCCCC1,4,-4,-4,8,3,-1
COc1ccc(Cl)cc1C(=O)NNC(=S)NC(=O)c1ccc(F)c(F)c1,-4,5,2,-7,-1,37*
C=Cn1cc[n+](CC(=O)c2ccc(-c3ccccc3)cc2)c1,5,-4,-2,-7,-8,-9
OC(c1cc(-c2ccc(C(F)(F)F)cc2)nc(C(F)(F)F)c1)C1CCCCN1 (centres undefined),9,17,6,15,23,16*
O=C(C[C@H]1C/C=C\CC[C@H](Cc2ccc(F)cc2)C(=O)O[C@@H](c2ccccc2)CNC1=O)N[C@H](CO)Cc1ccccc1,1,2,9,3,7,36*
CCCCCCCCN1C(=O)[C@H](CC(=O)N2CCOCC2)C[C@@]2(C(=O)OC)CC(C)(C)CC=C12,2,2,nt,nt,-2,nt
OCc1ccccc1OCCCN1CCC(Cc2ccccc2)CC1,-6,14,33*,-20,-20,-9
Cc1ccccc1N=C/C=C1\N(C)c2ccccc2C1(C)C,-4,1,25*,-7,0,-1
CCCCOc1ccc(C(=O)OC2CC(C)N(C)CC2C)cc1 (centres undefined),-29,13,44*,-25,-12,-6
CC1(C)CC(C(CCN(Cc2ccccc2)C(=O)c2ccco2)c2ccc(F)cc2)CCO1 (centres undefined),-19,17,36*,-19,-3,-3
CC(C)CN1C(=O)CN(S(C)(=O)=O)CC1(C)C(=O)NC(C)C (centres undefined),2,-7,nt,nt,1,nt
CCC1CCCCN1CCCNC(=O)CNC(=O)c1nn(-c2ccc(OC)cc2)c(=O)c2ccccc12 (centres undefined),-6,0,40*,-27,-6,-11
O=C(NCc1cccnc1)NC1(C(F)(F)F)Oc2ccccc2O1,40*,-15,13,-1,-7,-3
CN(C(=O)c1ccccn1)C1(C(=O)NC2CCCCC2)CCCCC1,17,6,-7,10,-9,-1
Cc1ccc(C)c(-c2cc(C(=O)Nc3nccs3)c3ccccc3n2)c1,-19,16,33*,-12,1,-3
CC1(C(=O)NCc2cccnc2)Cc2c(-c3cccc(C(F)(F)F)c3)ccnc2O1 (centres undefined),-2,5,-12,-1,-2,-9
CCc1cc(CNC(=O)C2CCC(=O)N(CCc3ccc(OC)cc3)C2)on1 (centres undefined),-14,28*,7,-1,-4,-4
CN(CC(=O)Nc1ccc(F)cc1)C(=O)COc1ncnc2ccccc12,0,6,101*,-26,0,0
C=CCN1C(=O)c2ccccc2Sc2ccc(C(=O)N3CCN(C)CC3)cc21,0,0,3,0,-1,-6
SMILES,M5 PAM,CHRM5 antagonist,M1 antag,M1 PAM,M5 ag,M1 ag
CCC(Oc1ccccc1)C(=O)OCC(=O)Nc1sccc1C(N)=O (centres undefined),-30,13,25,-12,8,6
c1ccc(Cc2noc(CN3CCC(CN4CCOCC4)CC3)n2)cc1,0,10,19,-12,-16,-8
COc1cccc(-c2nc3n(n2)CCc2ccccc2-3)c1,-3,2,-17,8,-1,0
Cc1nc2cc(OC3(C)CCN(Cc4ccc(OC(F)(F)F)cc4)C3)ccc2s1 (centres undefined),-7,7,-5,-5,0,-7
c1ccc(CCC2CCCCN2Cc2nc(-c3ccc4c(c3)OCO4)no2)nc1 (centres undefined),-23,24,35*,-14,-1,-3
O=C(CN1CCC(NC(=O)C2CCCCC2)CC1)NCc1ccco1,-2,-10,-1,4,-3,-6
COC(=O)/C=C1\OC(C2CC2)c2ccccc21 (centres undefined),2,9,nt,nt,2,nt
CC(C)Cn1c(N)c(C(=O)COC(=O)Cc2cccc(C(F)(F)F)c2)c(=O)n(C)c1=O,-26,17,38*,-18,3,-2
CCSc1ccc2c(c1)N(CCCN1CCN(C)CC1)c1ccccc1S2,-16,15,22,-19,1,-6
COC(=O)c1sc(S(=O)(=O)N2CCCCC2)c(C(=O)OC)c1C,0,3,21*,-27,-8,-6
Cc1ccc(SCCNS(C)(=O)=O)cc1,22*,-6,-7,13,-3,0
O=C1Nc2ccccc2/C1=N\N=C\C1=C(N2CCOCC2)C(=C\c2ccccc2)/CC1,5,-4,30*,7,2,10
O=C(NCc1ccccc1)C(C1CC1)n1c(Cc2cc(F)cc(F)c2)nc2ccccc21 (centres undefined),0,-1,nt,nt,2,nt
CN1CCN(C2=C(NS(=O)(=O)c3cccs3)C(=O)c3ccccc3C2=O)CC1,1,7,-9,7,1,-3
Cc1cc(N2CCN(C(C(=O)NC3CCCC3)C(C)(C)C)CC2)c2ccccc2n1 (centres undefined),-1,-3,nt,nt,-4,nt
Cc1ccc(C)c(N2CCN(c3ccc4cc(S(=O)(=O)N5CCCCC5)ccc4n3)CC2)c1,18*,-22,-23,16,-2,-1
COc1ccc(-c2c(N)cnc(C(=O)O)c2C)c(OCc2ccccc2)c1OC,-2,2,1,10,1,1
